Measured values taken from ChEMBL document CHEMBL1143576, “Discovery of 2-arylthiazolidine-4-carboxylic acid amides as a new class of cytotoxic agents for prostate cancer” (J Med Chem, 2005).

Experiments:
LNCaP [1] = experiment: Antiproliferative activity against prostate cancer LNCaP Cell line using sulforhodamine B(SRB) assay; assay type: functional, cell-based; settings: Homo sapiens, Prostate gland
Summary of the method: (§1)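 Cells seeded at 1000 to 5000 per well, depending on growth rate, and exposed to a range of concentrations for 96 h, in three to five replicates. Stocks were 5 to 20 mM in DMSO, diluted into complete medium. Endpoint cell number was measured by SRB: 10% trichloroacetic acid fixation, 0.4% SRB stain, absorbance at 540 nm.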

TSU = experiment: Antiproliferative activity against prostate cancer TSU-Pr1 cell line using sulforhodamine B(SRB) assay; assay type: functional, cell-based; settings: Homo sapiens; summary of the method: as §1
RH7777 [2] = experiment: Antiproliferative effect against RH7777 cell line using sulforhodamine B(SRB) assay; assay type: functional, cell-based; settings: Rattus norvegicus; summary of the method: as §1
DU-145 = experiment: Antiproliferative activity against prostate cancer DU-145 cell line using sulforhodamine B(SRB) assay; assay type: functional, cell-based; settings: Homo sapiens; summary of the method: as §1
PPC-1 = experiment: Antiproliferative activity against prostate cancer PPC-1 cell line using sulforhodamine B(SRB) assay; assay type: functional, cell-based; settings: Homo sapiens; summary of the method: as §1
PC-3 [3] = experiment: Antiproliferative activity against prostate cancer PC-3 cell line using sulforhodamine B(SRB) assay; assay type: functional, cell-based, Homo sapiens; summary of the method: as §1
[4] = tested on: RH7777 (Rattus norvegicus); experiment: Induction of apoptosis in rat RH7777 cell line at 2 uM concentration after 72 hr
LNCaP [5] = experiment: Induction of apoptosis in human LNCaP Cell line at 2 uM concentration after 72 hr; assay type: functional
Summary of the method: (§2)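 Cells were exposed to compound for 72 h. Cytoplasmic DNA-histone complexes (mono- and oligonucleosomes) were quantified by sandwich ELISA using monoclonal antibodies against DNA and histones. The enrichment factor is the OD405 ratio of treated to untreated cells.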

PC-3 [6] = experiment: Induction of apoptosis in human PC-3 cell line at 5 uM concentration after 72 hr; assay type: functional; summary of the method: as §2
PC-3 [7] = experiment: Induction of apoptosis in human PC-3 cell line at 10 uM concentration after 72 hr; assay type: functional; summary of the method: as §2
LNCaP [8] = experiment: Induction of apoptosis in human LNCaP Cell line at 10 uM concentration after 72 hr; assay type: functional; summary of the method: as §2
RH7777 [9] = experiment: Induction of apoptosis in rat RH7777 cell line at 10 uM concentration after 72 hr
PC-3 [10] = experiment: Induction of apoptosis in human PC-3 cell line at 2 uM concentration after 72 hr; assay type: functional; summary of the method: as §2
RH7777 [11] = experiment: Induction of apoptosis in rat RH7777 cell line at 5 uM concentration after 72 hr
LNCaP [12] = experiment: Induction of apoptosis in human LNCaP Cell line at 5 uM concentration after 72 hr; assay type: functional; summary of the method: as §2
[13] = tested on: RH7777 (Rattus norvegicus); experiment: Antiproliferative effect against RH7777 cell line using sulforhodamine B(SRB) assay; No activity
PC-3 [14] = experiment: Induction of apoptosis in human PC-3 cell line at 20 uM concentration after 72 hr; assay type: functional; summary of the method: as §2
LNCaP [15] = experiment: Induction of apoptosis in human LNCaP Cell line 20 at uM concentration after 72 hr; assay type: functional; summary of the method: as §2
LNCaP [16] = experiment: Induction of apoptosis in human LNCaP Cell line 10at uM concentration after 72 hr; assay type: functional; summary of the method: as §2
[17] = Homo sapiens, PC-3, read-out: IC50

Compound	IC50 (LNCaP [1]) [µM]	IC50 (TSU) [µM]	IC50 (RH7777 [2]) [µM]	IC50 (DU-145) [µM]	IC50 (PPC-1) [µM]	IC50 (PC-3 [3]; [17]) [µM]	also measured
CCCCCCCCCCCCCCCCCCNC(=O)[C@H]1CSC(c2ccc(F)c(Br)c2)N1 (some centres undefined)	3	14	20	11.3	4.7	13.5	–
CCCCCCCCCCCCCCCCCCNC(=O)[C@H]1CSC(c2ccc(C)cc2)N1 (some centres undefined)	1.9	8	> 20	10.5	1.9	12.8	–
CCCCCCCCCCCCCCCCCCNC(=O)[C@H]1CSC(C2CCCCC2)N1 (some centres undefined)	12.8	> 20	> 20	> 20	9.3	> 20	–
CCCCCCCCCCCCCCCCCCNC(=O)[C@H]1CSC(c2ccccc2)N1S(C)(=O)=O (some centres undefined)	> 20	> 20	> 20	> 20	> 20	> 20	–
CCCCCCCCCCCCCCCCCCNC(=O)[C@H]1CSC(c2c(Cl)cccc2Cl)N1 (some centres undefined)	13.1	20	> 20	> 20	17.1	> 20	–
CCCCCCCCCCCCCCCCCCNC(=O)[C@H]1CSC(CCCCCCCCCCCC)N1 (some centres undefined)	11.9	10.7	~20	8.9	13	15	–
CCCCCCCCCCCCCCCCCCNC(=O)[C@H]1CSC(c2cc(OC)c(OC)c(OC)c2)N1 (some centres undefined)	0.82	2.4	11.4	3.9	0.48	4	–
CCCCCCCCCCCCCCCCCCNC(=O)[C@H]1CSC(c2cccnc2)N1 (some centres undefined)	3.6	7.8	10.5	7.5	2.9	9.2	–
CCCCCCCCCCCCCCNC(=O)[C@H]1CSC(c2ccccc2)N1.Cl (some centres undefined)	1.4	2	3.4	2.4	1.3	3	Apoptosis [4]: 2.6; Apoptosis (LNCaP [5]): 14.1; Apoptosis (PC-3 [6]): 18.7; Apoptosis (PC-3 [7]): 54; Apoptosis (LNCaP [8]): 80.7; Apoptosis (RH7777 [9]): 2.5; Apoptosis (PC-3 [10]): 1.8; Apoptosis (RH7777 [11]): 3.2; Apoptosis (LNCaP [12]): 75.4
CCCCCCCCCCCCCCCCCCNC(=O)[C@H]1CSC(c2ccc([N+](=O)[O-])cc2)N1 (some centres undefined)	8.4	15.9	~20	15.3	15.3	~20	–
CCCCCCCCCCCCCCCCCCNC(=O)[C@H]1CSC(c2ccc(F)cc2)N1 (some centres undefined)	1.9	5.4	17.4	5.7	2.1	6.8	–
CCCCCCCCCCCCCCCCCCNC(=O)[C@H]1CSC(c2ccoc2)N1 (some centres undefined)	1.7	4.2	10.4	6.6	1.1	8.1	–
CCCCCCCNC(=O)[C@H]1CSC(c2ccccc2)N1 (some centres undefined)	12.4	28	52.2	44.9	34.7	38.5	–
CCCCCCCCCCCCCCCCCCCNC(=O)[C@H]1CSC(c2ccccc2)N1.Cl (some centres undefined)	13.6	> 20	–	> 20	16.8	–	IC50 (PC-3 [3]; pc-3): No activity; IC50 [13]: No activity
CCCCCCCCCCCCCCCCCCNC(=O)[C@H]1CSC(c2ccccc2)N1C(C)=O (some centres undefined)	16.1	> 20	> 20	~20	12.6	~20	–
CCCCCCCCCCCCCCCCCCNC(=O)[C@H]1CSC(c2c[nH]c3ccccc23)N1 (some centres undefined)	2.1	4.4	> 20	8.9	1.3	11.5	–
CCCCCCCCCCCCCCCCCCNC(=O)[C@H]1CSC(c2cccc(O)c2)N1 (some centres undefined)	1.7	4	31	5.7	1.2	6.7	–
CCCCCCCCCCCCCCCCCCNC(=O)[C@H]1CSC(c2ccc(N(C)C)cc2)N1 (some centres undefined)	1.6	3	> 20	5.3	1.1	6	–
CCCCCCCCCCCCCCCCCCNC(=O)[C@H]1CSC(c2cc(F)cc(F)c2)N1 (some centres undefined)	11.2	> 20	> 20	> 20	10.6	> 20	–
CCCCCCCCCCCCCCCCCCNC(=O)[C@H]1CSC(Cc2ccccc2)N1 (some centres undefined)	4.4	11.2	> 20	15.3	4	16.4	–
CCCCCCCCCCCCCCCCCCNC(=O)[C@H]1CSC(c2ccccc2)N1.Cl (some centres undefined)	2.1	5	25.6	5.4	2	7.8	Apoptosis (PC-3 [14]): 12.7; Apoptosis (LNCaP [5]): 4.5; Apoptosis (LNCaP [15]): 26.1; Apoptosis (PC-3 [6]): 2.3; Apoptosis (PC-3 [7]): 3.4; Apoptosis (PC-3 [10]): 1.4; Apoptosis (LNCaP [12]): 45.2; Apoptosis (LNCaP [16]): 37.1
CCCCCCCCCCCCCCCCCCNC(=O)[C@H]1CSC(c2ccc(Br)cc2)N1 (some centres undefined)	5.1	18.3	> 20	13.8	3.7	17.3	–
CC(=O)O[C@H]1C(=O)[C@@]2(C)[C@H]([C@H](OC(=O)c3ccccc3)[C@]3(O)C[C@H](OC(=O)[C@H](O)[C@@H](NC(=O)c4ccccc4)c4ccccc4)C(C)=C1C3(C)C)[C@]1(OC(C)=O)CO[C@@H]1C[C@@H]2O [PACLITAXEL]	0.002	0.0021	–	0.0027	0.0034	0.0034	–
CCCCCCCCCCCCCCCCCCNC(=O)[C@H]1CSC(c2ccc(OC)cc2)N1 (some centres undefined)	2.1	–	> 20	8.7	1.5	~20	–
CCCCCCCCCCCCCCCCCCNC(=O)c1csc(-c2ccccc2)n1	> 20	> 20	> 20	> 20	> 20	> 20	–
CCCCCCCCCCCCCCCCCCNC(=O)[C@H]1CSC(c2ccc(OC)c(OC)c2)N1 (some centres undefined)	0.85	2.4	10.3	4.5	0.58	5.2	–
CCCCCCCCCCCCCCCCCCNC(=O)[C@H]1CSC(c2ccc(C#N)cc2)N1 (some centres undefined)	5.9	> 20	> 20	> 20	5	> 20	–
CCCCCCCCCCCCCCCCCCNC(=O)[C@H]1CSC(c2ccc(NC(C)=O)cc2)N1 (some centres undefined)	1.3	0.94	21.1	3.1	0.55	5.6	–
CCCCCCCCCCCCCCCCCCNC(=O)[C@H]1CSC(c2ccc(-c3ccccc3)cc2)N1 (some centres undefined)	> 20	> 20	> 20	> 20	> 20	> 20	–
